Active and inactive are the calls of the source. The rule behind the calls is not given here.
Experiments:
SW-620 = assay: Cytotoxicity against human SW620 cells after 72 hrs by MTT assay; assay type: functional, cell-based; conditions: SW-620, 72 h
How it was run: (§1)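 Adherent cells were plated at 3000–6000 cells/well on day 0, according to doubling time. Compound was added as five 10-fold dilutions (1 × 10⁻⁸–1 × 10⁻⁴ M), with DMSO ≤0.1%, and incubated 72 h. Read-out was MTT absorbance converted to percentage growth versus untreated wells on the same plate. IC50 was obtained by linear regression between bracketing concentrations; the highest concentration was reported as ">" if not reached. Quadruplicates, three experiments.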

Influenza B virus = assay: Antiviral activity against influenza B virus infected in MDCK cells assessed as inhibition of virus-induced cytopathicity; assay type: functional, organism-based
How it was run: (§2)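 MDCK cells, nearly confluent in microtiter plates, were infected with 100 CCID50 per well. After 1 h adsorption, the inoculum was washed off. Cells were incubated with graded compound concentrations (200, 40, 8…). Cytopathicity was recorded at completion in untreated infected controls.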

SK-BR-3 = assay: Cytotoxicity against human SK-BR-3 cells after 72 hrs by MTT assay; assay type: functional, cell-based; conditions: SK-BR-3, 72 h; how it was run: as §1
Influenza A virus = assay: Antiviral activity against influenza A virus H1N1; H3N2 infected in MDCK cells assessed as inhibition of virus-induced cytopathicity; assay type: functional, organism-based; how it was run: as §2
Human respirovirus 3 = assay: Antiviral activity against Parainfluenza 3 infected in Vero cells assessed as inhibition of virus-induced cytopathicity; assay type: functional, organism-based
How it was run: (§3)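 Confluent cell monolayers in 96-well plates were inoculated with 100 CCID50 of virus. After 1 h adsorption, residual virus was removed. Cultures were then incubated with test compound at varying concentrations (200, 40, 8... µM). Viral cytopathicity was scored once it reached completion in untreated infected controls. Host cells: HEL for HSV-1 KOS and HSV-2 G; Vero for the Vero lines; HeLa for the HeLa lines.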

HEL = assay: Cytotoxicity against HEL cells assessed as cell viability after 3 days by coulter counting; assay type: cell-based; conditions: human, 72 h
How it was run: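 HEL cells were seeded at 5 × 10³ cells/well and allowed to proliferate 24 h. Medium with test compound at different concentrations was then added, and cells were incubated 3 days at 37 °C. Cell number was counted by Coulter counter. CC50 (50% reduction in cell number versus untreated controls) was read from plots of cell number (% of control) against concentration.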

Vero = assay: Cytotoxicity against african green monkey Vero cells assessed as cell viability after 3 days by coulter counting; assay type: cell-based; conditions: chlorocebus sabaeus, 72 h
HeLa [1] = assay: Cytotoxicity against human HeLa cells after 72 hrs by MTT assay; assay type: functional, cell-based; how it was run: as §1
[2] = test system: Respiratory syncytial virus; assay: Antiviral activity against Respiratory syncytial virus infected in human HeLa cells assessed as inhibition of virus-induced cytopathicity; assay type: functional, organism-based; how it was run: as §3
[3] = test system: Vesicular stomatitis virus; assay: Antiviral activity against Vesicular stomatitis virus infected in HEL cells assessed as inhibition of virus-induced cytopathicity; assay type: functional, organism-based
MCF7 = assay: Cytotoxicity against human MCF7 cells after 72 hrs by MTT assay; assay type: functional, cell-based; conditions: MCF7, 72 h; how it was run: as §1
MDCK = assay: Cytotoxicity against MDCK cells assessed as cell viability after 3 days by coulter counting; assay type: cell-based, Canis lupus familiaris; conditions: dog, 72 h
Sindbis virus = assay: Antiviral activity against Sindbis virus infected in Vero cells assessed as inhibition of virus-induced cytopathicity; assay type: functional, organism-based; how it was run: as §3
Vaccinia virus = assay: Antiviral activity against Vaccinia virus infected in HEL cells assessed as inhibition of virus-induced cytopathicity; assay type: functional, organism-based; conditions: Orthopoxvirus vaccinia
Human alphaherpesvirus 2 = assay: Antiviral activity against HSV2 G infected in HEL cells assessed as inhibition of virus-induced cytopathicity; assay type: functional, organism-based; conditions: strain G; how it was run: as §3
HeLa [4] = assay: Cytotoxicity against human HeLa cells assessed as cell viability after 3 days by coulter counting; assay type: cell-based; conditions: 72 h
[5] = test system: Mammalian orthoreovirus 1; assay: Antiviral activity against Reovirus 1 infected in Vero cells assessed as inhibition of virus-induced cytopathicity; assay type: functional, organism-based; how it was run: as §3
Human alphaherpesvirus 1 = assay: Antiviral activity against HSV1 KOS infected in HEL cells assessed as inhibition of virus-induced cytopathicity; assay type: functional, organism-based; how it was run: as §3
Punta Toro virus = assay: Antiviral activity against Punta Toro virus infected in Vero cells assessed as inhibition of virus-induced cytopathicity; assay type: functional, organism-based; how it was run: as §3
Coxsackievirus B4 [6] = assay: Antiviral activity against Coxsackievirus B4 infected in human HeLa cells assessed as inhibition of virus-induced cytopathicity; assay type: functional, organism-based; how it was run: as §3
Coxsackievirus B4 [7] = assay: Antiviral activity against Coxsackievirus B4 infected in Vero cells assessed as inhibition of virus-induced cytopathicity; assay type: functional, organism-based; how it was run: as §3
MIA PaCa-2 = assay: Cytotoxicity against human MIAPaCa2 cells after 72 hrs by MTT assay; assay type: functional, cell-based; conditions: MIA PaCa-2, 72 h; how it was run: as §1
[8] = Cytotoxicity against human WI38 cells after 72 hrs by MTT assay; assay type: cell-based; conditions: WI-38, 72 h; how it was run: as §1
HEp-2 = assay: Cytotoxicity against human Hep2 cells after 72 hrs by MTT assay; assay type: functional, cell-based; conditions: HEp-2, 72 h; how it was run: as §1
[9] = test system: Vesicular stomatitis virus; assay: Antiviral activity against Vesicular stomatitis virus infected in human HeLa cells assessed as inhibition of virus-induced cytopathicity; assay type: functional, organism-based
How it was run: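 Confluent HeLa cultures were infected with 100 CCID50 of virus. Unadsorbed virus was removed after 1 h, and compound was added at serial concentrations (200, 40, 8…). Viral cytopathic effect was read when untreated virus-infected control wells reached full cytopathicity.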

SMILES | IC50 (SW-620) [µM] | inhibition (Influenza B virus) | IC50 (SK-BR-3) [µM] | inhibition (Influenza A virus) | inhibition (Human respirovirus 3) | Activity (HEL) | Activity (Vero) | IC50 (HeLa [1]) [µM] | inhibition [2] | inhibition [3] | IC50 (MCF7) [µM] | Activity (MDCK) | inhibition (Sindbis virus) | inhibition (Vaccinia virus) | inhibition (Human alphaherpesvirus 2) | Activity (HeLa [4]) | inhibition [5] | inhibition (Human alphaherpesvirus 1) | inhibition (Punta Toro virus) | inhibition (Coxsackievirus B4 [6]) | further results
Cc1cn(C/C=C\CNC(=O)c2ccc(F)cc2)c(=O)[nH]c1=O | > 100 | inactive | > 100 | inactive | inactive | Non-toxic | Non-toxic | > 100 | inactive | inactive | 24.1 | Non-toxic | inactive | inactive | inactive | Non-toxic | inactive | inactive | inactive | inactive | inhibition (Coxsackievirus B4 [7]): inactive; IC50 (MIA PaCa-2): > 100 µM; IC50 [8]: 0.1 µM; IC50 (HEp-2): > 100 µM; inhibition [9]: inactive
Nc1ccn(C/C=C\CNC(=O)c2ccc(F)cc2)c(=O)n1 | > 100 | inactive | > 100 | inactive | inactive | Non-toxic | Non-toxic | > 100 | inactive | inactive | > 100 | Non-toxic | inactive | inactive | inactive | Non-toxic | inactive | inactive | inactive | inactive | inhibition (Coxsackievirus B4 [7]): inactive; IC50 (MIA PaCa-2): > 100 µM; IC50 [8]: 4 µM; IC50 (HEp-2): > 100 µM; inhibition [9]: inactive
O=C(NC/C=C\Cn1cc(F)c(=O)[nH]c1=O)c1ccccc1 | > 100 | inactive | > 100 | inactive | inactive | Non-toxic | Non-toxic | > 100 | inactive | inactive | > 100 | Non-toxic | inactive | inactive | inactive | Non-toxic | inactive | inactive | inactive | inactive | inhibition (Coxsackievirus B4 [7]): inactive; IC50 (MIA PaCa-2): > 100 µM; IC50 [8]: > 100 µM; IC50 (HEp-2): 87.5 µM; inhibition [9]: inactive
Nc1ccn(C/C=C\CNC(=O)c2ccccc2)c(=O)n1 | > 100 | inactive | 72 | inactive | inactive | Non-toxic | Non-toxic | > 100 | inactive | inactive | 31.4 | Non-toxic | inactive | inactive | inactive | Non-toxic | inactive | inactive | inactive | inactive | inhibition (Coxsackievirus B4 [7]): inactive; IC50 (MIA PaCa-2): > 100 µM; IC50 [8]: 4.2 µM; IC50 (HEp-2): > 100 µM; inhibition [9]: inactive
Nc1nc(=O)n(C/C=C\CNC(=O)c2ccc(F)cc2)cc1F | > 100 | inactive | > 100 | inactive | inactive | Non-toxic | Non-toxic | > 100 | inactive | inactive | > 100 | Non-toxic | inactive | inactive | inactive | Non-toxic | inactive | inactive | inactive | inactive | inhibition (Coxsackievirus B4 [7]): inactive; IC50 (MIA PaCa-2): > 100 µM; IC50 [8]: > 100 µM; IC50 (HEp-2): 32.1 µM; inhibition [9]: inactive
Nc1nc(=O)n(C/C=C\CNC(=O)c2ccccc2)cc1F | > 100 | inactive | > 100 | inactive | inactive | Non-toxic | Non-toxic | 71.9 | inactive | inactive | 34.4 | Non-toxic | inactive | inactive | inactive | Non-toxic | inactive | inactive | inactive | inactive | inhibition (Coxsackievirus B4 [7]): inactive; IC50 (MIA PaCa-2): > 100 µM; IC50 [8]: 50.2 µM; IC50 (HEp-2): > 100 µM; inhibition [9]: inactive
